One may read the Kd as the free concentration of one partner at which half of the binding sites on the other are occupied at equilibrium, for simple one-to-one binding.

The structures appear in SMILES notation.

Kd data for one compound are collected here from paper PMC6054565 (ACS chemical biology, 2018).

Common to all, as to test: chemiluminescence
What all share (type): binding

The target in one experiment is TbYcgR. The conditions noted are these: read-out: KD^a; 50 nM protein; 50 mM HEPES pH 7.2, 100 mM KCl, 10 mM DTT, 0.1% BSA; 28 °C. The method in brief:
(§1)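 Purified from E. coli co-expressing the c-di-GMP phosphodiesterase PdeH. Biosensor (YcgR domain inserted at the 91/92 site of split RLuc8) at 50 nM with c-di-GMP in 100 µL, equilibrated ≥10 min at 28 °C. Injected 20 µL of 60 µM coelenterazine-h in 50 mM HEPES pH 7.2, 100 mM KCl, 300 mM ascorbate. Total luminescence integrated 10 s after a 3 s delay.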

In another experiment the target is T1, EcYcgR (Escherichia coli, UniProt P76010).
T1 sequence (P76010 1-244): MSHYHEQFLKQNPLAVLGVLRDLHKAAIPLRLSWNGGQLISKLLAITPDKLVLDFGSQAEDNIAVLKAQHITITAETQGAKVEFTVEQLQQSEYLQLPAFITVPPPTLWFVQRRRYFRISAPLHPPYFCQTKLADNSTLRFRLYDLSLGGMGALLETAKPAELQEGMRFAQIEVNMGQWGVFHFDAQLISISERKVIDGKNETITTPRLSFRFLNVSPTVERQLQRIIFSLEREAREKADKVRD
The method in brief: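 Then 20 µL of 60 µM coelenterazine-h (in HEPES/KCl/300 mM ascorbate, equilibrated at RT for at least 30 min) was injected. Total luminescence was integrated for 10 s after a 3 s delay at 28 °C.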

The next experiment concerns the target PtYcgR. The conditions noted are these: read-out: KD^a; 50 nM protein; 50 mM HEPES pH 7.2, 100 mM KCl, 10 mM DTT, 0.1% BSA; 28 °C. The method in brief: as §1
The next experiment addresses TcYcgR. To be noted: read-out: KD^a; 50 nM protein; 50 mM HEPES pH 7.2, 100 mM KCl, 10 mM DTT, 0.1% BSA; 28 °C. An outline of the steps: as §1
The target of a further experiment is ToYcgR. To be noted: read-out: KD^a; 50 nM protein; 50 mM HEPES pH 7.2, 100 mM KCl, 10 mM DTT, 0.1% BSA; 28 °C. The method in brief:
as §1

The target in another experiment is BvYcgR. To be noted: read-out: KD^a; 50 nM protein; 50 mM HEPES pH 7.2, 100 mM KCl, 10 mM DTT, 0.1% BSA; 28 °C. The method in brief: as §1
The next experiment deals with CbYcgR. The conditions noted are these: read-out: KD^a; 50 nM protein; 50 mM HEPES pH 7.2, 100 mM KCl, 10 mM DTT, 0.1% BSA; 28 °C. An outline of the steps:
as §1

The target of another experiment is TmYcgR. To be noted: read-out: KD^a; 50 nM protein; 50 mM HEPES pH 7.2, 100 mM KCl, 10 mM DTT, 0.1% BSA; 28 °C. An outline of the steps:
as §1

In the next experiment the target is TuYcgR. The conditions noted are these: read-out: KD^a; 50 nM protein; 50 mM HEPES pH 7.2, 100 mM KCl, 10 mM DTT, 0.1% BSA; 28 °C. An outline of the steps:
as §1

In the next experiment the target is CpYcgR. To be noted: read-out: KD^a; 50 nM protein; 50 mM HEPES pH 7.2, 100 mM KCl, 10 mM DTT, 0.1% BSA; 28 °C. An outline of the steps: as §1
The next experiment concerns the target DnYcgR. To be noted: read-out: KD^a; 50 nM protein; 50 mM HEPES pH 7.2, 100 mM KCl, 10 mM DTT, 0.1% BSA; 28 °C. An outline of the steps: as §1
A further experiment deals with BtYcgR. To be noted: read-out: KD^a; 50 nM protein; 50 mM HEPES pH 7.2, 100 mM KCl, 10 mM DTT, 0.1% BSA; 28 °C. An outline of the steps: as §1

For the compound `Nc1nc2c(ncn2[C@@H]2O[C@@H]3COP(=O)(O)O[C@H]4[C@@H](O)[C@H](n5cnc6c(=O)[nH]c(N)nc65)O[C@@H]4COP(=O)(O)O[C@H]3[C@H]2O)c(=O)[nH]1` [c-di-GMP], the Kd at TbYcgR is under 50 nM; on EcYcgR, 354 ± 18 nM; on PtYcgR, under 50 nM; at TcYcgR, 59 ± 2 nM; at ToYcgR it was 379 ± 23 nM; at BvYcgR, 105 ± 2 nM. The Kd was under 50 nM on CbYcgR; under 50 nM at TmYcgR; under 50 nM at TuYcgR; under 50 nM at CpYcgR; 303 ± 15 nM at DnYcgR; 286 ± 17 nM on BtYcgR.
